Experimental data taken from ChEMBL document CHEMBL3297654, “Synthesis, antimicrobial and cytotoxic activities, and structure-activity relationships of gypsogenin derivatives against human cancer cells” (Eur J Med Chem, 2014).
Values after ≈ are worked out from the molar mass of the structure shown. Active and inactive are the calls of the source. The calls are words filed in the database; no cut-off is given here.

How the values were obtained:
HT-29 [1] = experiment: Antiproliferative activity against human HT-29 cells after 24 and 72 hrs by MTT assay; type: functional, cell-based
Method in brief: (§1)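 ATCC human cell lines are kept in RPMI, DMEM or McCoy's 5A with 10–15% heat-inactivated FCS at 37 °C and 5% CO2. They are seeded at 1×10^4–1×10^5 cells/mL in 48-well plates and exposed to 0.5, 10, 20 or 40 µM. Viability is read by MTT (590 nm) at 24 and 72 h. Growth is expressed relative to untreated cells and IC50 is fitted, in triplicate.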

HT-29 [2] = experiment: Induction of necrosis in human HT-29 cells at 20 uM after 48 hrs by Hoechst 33258/propidium iodide staining based phase contrast microscopic analysis; type: functional
Method in brief: (§2)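 Cells in 48-well plates treated with 0.5, 10, 20 or 40 µM for 24 and 48 h. Values are read at 48 h, 20 µM for test agents and 0.5 µM for controls. Staining is Hoechst 33258/propidium iodide double staining with fluorescence microscopy. Blue nuclei are viable or early-to-mid apoptotic, and pink nuclei are late apoptotic or necrotic. Apoptosis and necrosis are scored from chromatin condensation as % of cells. Cells are grown at 37 °C in 5% CO2 in RPMI, DMEM or McCoy's 5A with 10–15% heat-inactivated FCS.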

Proteus vulgaris = experiment: Antimicrobial activity against Proteus vulgaris ATCC 33420 assessed as zone of inhibition at 30 uL for 24 hrs at 37 degC by disk diffusion test; type: functional, organism-based
Method in brief: (§3)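 Compound (30 µL of a fresh 1000 µg/mL DMSO stock) goes into a 6 mm well cut in Mueller Hinton agar inoculated with 0.1 mL broth culture adjusted to 0.5 McFarland (about 1×10^8 cells/mL). Plates are incubated 24 h at 37 °C, then zone of inhibition diameter is measured in mm.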

Escherichia coli = experiment: Antimicrobial activity against Escherichia coli ATCC 25922 assessed as zone of inhibition at 30 uL for 24 hrs at 37 degC by disk diffusion test; type: functional, organism-based; method in brief: as §3
Bacillus thuringiensis [3] = experiment: Antimicrobial activity against Bacillus thuringiensis for 24 hrs by microdillution method; type: functional
Method in brief: (§4)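 Broth microdilution. Compound is dissolved in DMSO (2 mg/mL) and diluted in Mueller Hinton broth as two-fold serial dilutions from 256 to 0.125 µg/mL. Bacteria are pre-grown in nutrient broth at 30 °C, and the final inoculum is about 10^6 cfu/mL. Tests are incubated 37 °C for 24 h. MIC is the lowest concentration giving complete inhibition. Streptomycin is the positive control.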

[4] = Antiproliferative activity against human Saos2 cells after 24 and 72 hrs by MTT assay; type: functional, cell-based; settings: SAOS-2; method in brief: as §1
HeLa [5] = experiment: Induction of necrosis in human HeLa cells at 20 uM after 48 hrs by Hoechst 33258/propidium iodide staining based phase contrast microscopic analysis; type: functional; method in brief: as §2
Pseudomonas aeruginosa = experiment: Antimicrobial activity against Pseudomonas aeruginosa ATCC 35032 assessed as zone of inhibition at 30 uL for 24 hrs at 37 degC by disk diffusion test; type: functional, organism-based; method in brief: as §3
MCF7 [6] = experiment: Induction of necrosis in human MCF7 cells at 20 uM after 48 hrs by Hoechst 33258/propidium iodide staining based phase contrast microscopic analysis; type: functional; method in brief: as §2
Caco-2 [7] = experiment: Induction of necrosis in human Caco2 cells at 20 uM after 48 hrs by Hoechst 33258/propidium iodide staining based phase contrast microscopic analysis; type: functional; method in brief: as §2
Saccharomyces cerevisiae = experiment: Antimicrobial activity against Saccharomyces cerevisiae ATCC 9763 assessed as zone of inhibition at 30 uL for 24 hrs at 30 degC by disk diffusion test; type: functional, organism-based
Method in brief: (§5)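 Agar well diffusion on Mueller Hinton agar seeded with 0.1 mL broth culture (18–24 h), adjusted to 0.5 McFarland (about 1×10^8 bacteria or 1×10^6 yeast cells/mL). A 6 mm well is filled with 30 µL of compound from a fresh 1000 µg/mL DMSO stock. Plates are held at 30 °C for 24 h and inhibition zone diameter is read in mm.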

Bacillus subtilis [8] = experiment: Antimicrobial activity against Bacillus subtilis ATCC 6633 assessed as zone of inhibition at 30 uL for 24 hrs at 30 degC by disk diffusion test; type: functional; method in brief: as §5
Klebsiella pneumoniae = experiment: Antimicrobial activity against Klebsiella pneumoniae ATCC 13882 assessed as zone of inhibition at 30 uL for 24 hrs at 37 degC by disk diffusion test; type: functional, organism-based; method in brief: as §3
Enterococcus faecalis = experiment: Antimicrobial activity against Enterococcus faecalis ATCC 29212 assessed as zone of inhibition at 30 uL for 24 hrs at 37 degC by disk diffusion test; type: functional, organism-based; method in brief: as §3
HL-60 [9] = experiment: Induction of necrosis in human HL60 cells at 20 uM after 48 hrs by Hoechst 33258/propidium iodide staining based phase contrast microscopic analysis; type: functional; method in brief: as §2
[10] = tested on: Staphylococcus epidermidis; experiment: Antimicrobial activity against Staphylococcus epidermidis ATCC 12228 assessed as zone of inhibition at 30 uL for 24 hrs at 37 degC by disk diffusion test; type: functional, organism-based; method in brief: as §3
Bacillus thuringiensis [11] = experiment: Antimicrobial activity against Bacillus thuringiensis assessed as zone of inhibition at 30 uL for 24 hrs at 30 degC by disk diffusion test; type: functional; method in brief: as §5
Candida tropicalis = experiment: Antimicrobial activity against Candida tropicalis assessed as zone of inhibition at 30 uL for 24 hrs at 30 degC by disk diffusion test; type: functional, organism-based; method in brief: as §5
HT-29 [12] = experiment: Induction of apoptosis in human HT-29 cells at 20 uM after 48 hrs by Hoechst 33258/propidium iodide staining based phase contrast microscopic analysis; type: functional; method in brief: as §2
Bacillus cereus [13] = experiment: Antimicrobial activity against Bacillus cereus ATCC 11778 for 24 hrs by microdillution method; type: functional; settings: ATCC 11778, 24 h; method in brief: as §4
HL-60 [14] = experiment: Antiproliferative activity against human HL60 cells after 24 and 72 hrs by MTT assay; type: functional, cell-based; method in brief: as §1
Caco-2 [15] = experiment: Induction of apoptosis in human Caco2 cells at 20 uM after 48 hrs by Hoechst 33258/propidium iodide staining based phase contrast microscopic analysis; type: functional; method in brief: as §2
HeLa [16] = experiment: Antiproliferative activity against human HeLa cells after 24 and 72 hrs by MTT assay; type: functional, cell-based; method in brief: as §1
MCF7 [17] = experiment: Induction of apoptosis in human MCF7 cells at 20 uM after 48 hrs by Hoechst 33258/propidium iodide staining based phase contrast microscopic analysis; type: functional; method in brief: as §2
Candida albicans = experiment: Antimicrobial activity against Candida albicans ATCC 10231 assessed as zone of inhibition at 30 uL for 24 hrs at 30 degC by disk diffusion test; type: functional, organism-based; method in brief: as §5
HL-60 [18] = experiment: Induction of apoptosis in human HL60 cells at 20 uM after 48 hrs by Hoechst 33258/propidium iodide staining based phase contrast microscopic analysis; type: functional; method in brief: as §2
Bacillus subtilis [19] = experiment: Antimicrobial activity against Bacillus subtilis ATCC 6633 for 24 hrs by microdillution method; type: functional; settings: ATCC 6633, 24 h; method in brief: as §4
Staphylococcus aureus = experiment: Antimicrobial activity against Staphylococcus aureus ATCC 25923 assessed as zone of inhibition at 30 uL for 24 hrs at 37 degC by disk diffusion test; type: functional, organism-based; method in brief: as §3
Bacillus cereus [20] = experiment: Antimicrobial activity against Bacillus cereus ATCC 11778 assessed as zone of inhibition at 30 uL for 24 hrs at 30 degC by disk diffusion test; type: functional; method in brief: as §5
Micrococcus luteus = experiment: Antimicrobial activity against Micrococcus luteus ATCC 9341 assessed as zone of inhibition at 30 uL for 24 hrs at 30 degC by disk diffusion test; type: functional, organism-based; method in brief: as §5
Nakaseomyces glabratus = experiment: Antimicrobial activity against Candida glabrata assessed as zone of inhibition at 30 uL for 24 hrs at 30 degC by disk diffusion test; type: functional, organism-based; method in brief: as §5
SAOS-2 [21] = experiment: Induction of apoptosis in human Saos2 cells at 20 uM after 48 hrs by Hoechst 33258/propidium iodide staining based phase contrast microscopic analysis; type: functional; method in brief: as §2
MCF7 [22] = experiment: Antiproliferative activity against human MCF7 cells after 24 and 72 hrs by MTT assay; type: functional, cell-based; method in brief: as §1
SAOS-2 [23] = experiment: Induction of necrosis in human Saos2 cells at 20 uM after 48 hrs by Hoechst 33258/propidium iodide staining based […] microscopic analysis; type: functional; method in brief: as §2
HeLa [24] = experiment: Induction of apoptosis in human HeLa cells at 20 uM after 48 hrs by Hoechst 33258/propidium iodide staining based phase contrast microscopic analysis; type: functional; method in brief: as §2
Salmonella typhimurium = experiment: Antimicrobial activity against Salmonella typhimurium ATCC 14028 assessed as zone of inhibition at 30 uL for 24 hrs at 37 degC by disk diffusion test; type: functional, organism-based; settings: Salmonella enterica subsp. enterica serovar Typhimurium; method in brief: as §3
Cyberlindnera jadinii = experiment: Antimicrobial activity against Candida utilis ATCC 9950 assessed as zone of inhibition at 30 uL for 24 hrs at 30 degC by disk diffusion test; type: functional, organism-based; method in brief: as §5
Caco-2 [25] = experiment: Antiproliferative activity against human Caco2 cells after 24 and 72 hrs by MTT assay; type: functional, cell-based; method in brief: as §1

CC1(C)CC[C@]2(C(=O)O)CC[C@]3(C)C(=CC[C@@H]4[C@@]5(C)CC[C@H](O)[C@@](C)(C=O)[C@@H]5CC[C@]43C)[C@@H]2C1
IC50 (HT-29 [1]): 11.9 µM
Activity (HT-29 [2]): 2%
diameter of the inhibition zone (DIZ) (Proteus vulgaris): inactive
diameter of the inhibition zone (DIZ) (Escherichia coli): inactive
MIC (Bacillus thuringiensis [3]): 32 µg/mL (≈ 68 µM)
IC50 [4]: 7.85 µM
Activity (HeLa [5]): 0%
diameter of the inhibition zone (DIZ) (Pseudomonas aeruginosa): inactive
Activity (MCF7 [6]): 4%
Activity (Caco-2 [7]): 0%
diameter of the inhibition zone (DIZ) (Saccharomyces cerevisiae): inactive
diameter of the inhibition zone (DIZ) (Bacillus subtilis [8]): 13 mm
diameter of the inhibition zone (DIZ) (Klebsiella pneumoniae): inactive
diameter of the inhibition zone (DIZ) (Enterococcus faecalis): inactive
Activity (HL-60 [9]): 4%
diameter of the inhibition zone (DIZ) [10]: inactive
diameter of the inhibition zone (DIZ) (Bacillus thuringiensis [11]): 13 mm
diameter of the inhibition zone (DIZ) (Candida tropicalis): inactive
Activity (HT-29 [12]): 21%
MIC (Bacillus cereus [13]): 32 µg/mL (≈ 68 µM)
IC50 (HL-60 [14]): 10.4 µM
Activity (Caco-2 [15]): 20%
IC50 (HeLa [16]): 22.5 µM
Activity (MCF7 [17]): 30%
diameter of the inhibition zone (DIZ) (Candida albicans): inactive
Activity (HL-60 [18]): 33%
MIC (Bacillus subtilis [19]): 32 µg/mL (≈ 68 µM)
diameter of the inhibition zone (DIZ) (Staphylococcus aureus): inactive
diameter of the inhibition zone (DIZ) (Bacillus cereus [20]): 13 mm
diameter of the inhibition zone (DIZ) (Micrococcus luteus): inactive
diameter of the inhibition zone (DIZ) (Nakaseomyces glabratus): inactive
Activity (SAOS-2 [21]): 36%
IC50 (MCF7 [22]): 9.02 µM
Activity (SAOS-2 [23]): 2%
Activity (HeLa [24]): 29%
diameter of the inhibition zone (DIZ) (Salmonella typhimurium): inactive
diameter of the inhibition zone (DIZ) (Cyberlindnera jadinii): inactive
IC50 (Caco-2 [25]): 16.7 µM
